Reference: ChEMBL document CHEMBL4689842, “EUbOPEN Chemogenomics Library wave 1” (2021)
Where “and” joins values, the source holds several entries; their conditions need not be identical. Equal values may be shown once.

What was measured:
Type in all cases: toxicity, cell-based
Fibroblast [1] = assay: Multiplex assay against human fibroblast; details: 10 µM, compound concentration 10 uM
In short: (§1)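 Tubulin, mitochondrial-mass and membrane-permeability phenotypes are per cents of healthy-nucleus cells. Cells were gated by CellPathfinder machine learning into Hoechst high-intensity objects or normal cells, normal cells into healthy, pyknosed or fragmented nuclei, and pyknosed cells into mitotic or apoptotic. Before that, live cells stained at seeding with Hoechst33342, BioTracker Green Microtubule Cytoskeleton Dye, MitoTracker Red and Annexin V Alexa Fluor 680 were imaged on a CQ1 microscope at 37°C and 5% CO2 after compound addition.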

HEK-293T [2] = assay: Multiplex assay against HEK293T; details: human, 10 µM, compound concentration 10 uM; in short: as §1;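 on Population Tubulin-Different-Phenotype (%): share of the cells with healthy nuclei that show this phenotype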
U2OS [3] = assay: Multiplex assay against U2OS; details: human, 10 µM, compound concentration 10 uM; in short: as §1
HEK-293T [4] = assay: Incucyte cell viability with HEK293T; details: human, 10 µM, compound concentration 10 uM; further: filed as whole numbers so only -1 and 0 and 1 occur
Fibroblast [5] = assay: Incucyte cell viability with human fibroblast; details: 10 µM, compound concentration 10 uM; further: filed as whole numbers so only -1 and 0 and 1 occur
U2OS [6] = assay: Incucyte cell viability with U2OS; details: human, 10 µM, compound concentration 10 uM; further: filed as whole numbers so only -1 and 0 and 1 occur
[7] = 0 h, replicate number 1, timepoint 0 hours
[8] = 6 h, replicate number 1, timepoint 6 hours
[9] = 12 h, replicate number 1, timepoint 12 hours
[10] = 18 h, replicate number 1, timepoint 18 hours
[11] = 24 h, replicate number 1, timepoint 24 hours

SMILES: COc1ccccc1-c1cc(Nc2cccc(CS(N)(=O)=O)c2)ncn1
- Population Apoptotic (%) (Fibroblast [1]; 12 h, replicate 1): 70% and 60%
- Population Fragmented Nuclei (%) (Fibroblast [1]; 12 h, replicate 1): 24% and 28%
- Population Healthy Nuclei (%) (Fibroblast [1]; 12 h, replicate 1): 62% and 53%
- Population Hoechst High Intensity Objects (%) (Fibroblast [1]; 12 h, replicate 1): 11% and 10%
- Population Membrane Permeable-Phenotype (%) (Fibroblast [1]; 12 h, replicate 1): 9%
- Population Mitochondria Different-Phenotype (%) (Fibroblast [1]; 12 h, replicate 1): 4%
- Population Mitotic Cells (%) (Fibroblast [1]; 12 h, replicate 1): 29% and 39%
- Population Normal (%) (Fibroblast [1]; 12 h, replicate 1): 88% and 89%
- Population Pyknosed Nuclei (%) (Fibroblast [1]; 12 h, replicate 1): 13% and 17%
- Total Cell Count (Fibroblast [1]; 12 h, replicate 1): 208 and 254
- Population Apoptotic (%) (Fibroblast [1]; 12 h, replicate 2): 50% and 75%
- Population Fragmented Nuclei (%) (Fibroblast [1]; 12 h, replicate 2): 63% and 72%
- Population Healthy Nuclei (%) (Fibroblast [1]; 12 h, replicate 2): 31% and 20%
- Population Hoechst High Intensity Objects (%) (Fibroblast [1]; 12 h, replicate 2): 34% and 40%
- Population Membrane Permeable-Phenotype (%) (Fibroblast [1]; 12 h, replicate 2): 16% and 10%
- Population Mitochondria Different-Phenotype (%) (Fibroblast [1]; 12 h, replicate 2): 8% and 20%
- Population Mitotic Cells (%) (Fibroblast [1]; 12 h, replicate 2): 50% and 25%
- Population Normal (%) (Fibroblast [1]; 12 h, replicate 2): 65% and 59%
- Population Pyknosed Nuclei (%) (Fibroblast [1]; 12 h, replicate 2): 5% and 8%
- Population Tubulin-Different-Phenotype (%) (Fibroblast [1]; 12 h, replicate 2): 25% and 30%
- Total Cell Count (Fibroblast [1]; 12 h, replicate 2): 58 and 84
- Population Apoptotic (%) (Fibroblast [1]; 24 h, replicate 1): 75% and 66%
- Population Fragmented Nuclei (%) (Fibroblast [1]; 24 h, replicate 1): 25% and 23%
- Population Healthy Nuclei (%) (Fibroblast [1]; 24 h, replicate 1): 60% and 57%
- Population Hoechst High Intensity Objects (%) (Fibroblast [1]; 24 h, replicate 1): 14% and 10%
- Population Membrane Permeable-Phenotype (%) (Fibroblast [1]; 24 h, replicate 1): 7%
- Population Mitochondria Different-Phenotype (%) (Fibroblast [1]; 24 h, replicate 1): 4% and 11%
- Population Mitotic Cells (%) (Fibroblast [1]; 24 h, replicate 1): 24% and 33%
- Population Normal (%) (Fibroblast [1]; 24 h, replicate 1): 85% and 89%
- Population Pyknosed Nuclei (%) (Fibroblast [1]; 24 h, replicate 1): 14% and 19%
- Total Cell Count (Fibroblast [1]; 24 h, replicate 1): 267 and 188
- Population Apoptotic (%) (Fibroblast [1]; 24 h, replicate 2): 50%
- Population Fragmented Nuclei (%) (Fibroblast [1]; 24 h, replicate 2): 54% and 70%
- Population Healthy Nuclei (%) (Fibroblast [1]; 24 h, replicate 2): 40% and 26%
- Population Hoechst High Intensity Objects (%) (Fibroblast [1]; 24 h, replicate 2): 30% and 28%
- Population Membrane Permeable-Phenotype (%) (Fibroblast [1]; 24 h, replicate 2): 21% and 13%
- Population Mitochondria Different-Phenotype (%) (Fibroblast [1]; 24 h, replicate 2): 0%
- Population Mitotic Cells (%) (Fibroblast [1]; 24 h, replicate 2): 50%
- Population Normal (%) (Fibroblast [1]; 24 h, replicate 2): 70% and 71%
- Population Pyknosed Nuclei (%) (Fibroblast [1]; 24 h, replicate 2): 5% and 3%
- Population Tubulin-Different-Phenotype (%) (Fibroblast [1]; 24 h, replicate 2): 28% and 26%
- Total Cell Count (Fibroblast [1]; 24 h, replicate 2): 50 and 80
- Population Apoptotic (%) (HEK-293T [2]; 12 h, replicate 1): 31% and 19%
- Population Fragmented Nuclei (%) (HEK-293T [2]; 12 h, replicate 1): 21% and 13%
- Population Healthy Nuclei (%) (HEK-293T [2]; 12 h, replicate 1): 58% and 71%
- Population Hoechst High Intensity Objects (%) (HEK-293T [2]; 12 h, replicate 1): 17% and 8%
- Population Membrane Permeable-Phenotype (%) (HEK-293T [2]; 12 h, replicate 1): 3%
- Population Mitochondria Different-Phenotype (%) (HEK-293T [2]; 12 h, replicate 1): 6% and 5%
- Population Mitotic Cells (%) (HEK-293T [2]; 12 h, replicate 1): 68% and 80%
- Population Normal (%) (HEK-293T [2]; 12 h, replicate 1): 82% and 91%
- Population Pyknosed Nuclei (%) (HEK-293T [2]; 12 h, replicate 1): 20% and 15%
- Population Tubulin-Different-Phenotype (%) (HEK-293T [2]; 12 h, replicate 1): 5% and 3%
- Total Cell Count (HEK-293T [2]; 12 h, replicate 1): 577 and 663
- Population Apoptotic (%) (HEK-293T [2]; 12 h, replicate 2): 8% and 20%
- Population Fragmented Nuclei (%) (HEK-293T [2]; 12 h, replicate 2): 11% and 9%
- Population Healthy Nuclei (%) (HEK-293T [2]; 12 h, replicate 2): 84% and 85%
- Population Hoechst High Intensity Objects (%) (HEK-293T [2]; 12 h, replicate 2): 1% and 3%
- Population Membrane Permeable-Phenotype (%) (HEK-293T [2]; 12 h, replicate 2): 2% and 0%
- Population Mitochondria Different-Phenotype (%) (HEK-293T [2]; 12 h, replicate 2): 7% and 12%
- Population Mitotic Cells (%) (HEK-293T [2]; 12 h, replicate 2): 91%
- Population Normal (%) (HEK-293T [2]; 12 h, replicate 2): 98% and 96%
- Population Pyknosed Nuclei (%) (HEK-293T [2]; 12 h, replicate 2): 4% and 5%
- Population Tubulin-Different-Phenotype (%) (HEK-293T [2]; 12 h, replicate 2): 6% and 7%
- Total Cell Count (HEK-293T [2]; 12 h, replicate 2): 2027 and 1134
- Population Apoptotic (%) (HEK-293T [2]; 24 h, replicate 1): 24% and 33%
- Population Fragmented Nuclei (%) (HEK-293T [2]; 24 h, replicate 1): 14% and 19%
- Population Healthy Nuclei (%) (HEK-293T [2]; 24 h, replicate 1): 76% and 63%
- Population Hoechst High Intensity Objects (%) (HEK-293T [2]; 24 h, replicate 1): 4% and 13%
- Population Membrane Permeable-Phenotype (%) (HEK-293T [2]; 24 h, replicate 1): 8%
- Population Mitochondria Different-Phenotype (%) (HEK-293T [2]; 24 h, replicate 1): 3% and 5%
- Population Mitotic Cells (%) (HEK-293T [2]; 24 h, replicate 1): 75% and 66%
- Population Normal (%) (HEK-293T [2]; 24 h, replicate 1): 95% and 86%
- Population Pyknosed Nuclei (%) (HEK-293T [2]; 24 h, replicate 1): 8% and 17%
- Population Tubulin-Different-Phenotype (%) (HEK-293T [2]; 24 h, replicate 1): 6%
- Total Cell Count (HEK-293T [2]; 24 h, replicate 1): 801 and 590
- Population Apoptotic (%) (HEK-293T [2]; 24 h, replicate 2): 11% and 13%
- Population Healthy Nuclei (%) (HEK-293T [2]; 24 h, replicate 2): 66% and 86%
- Population Hoechst High Intensity Objects (%) (HEK-293T [2]; 24 h, replicate 2): 3%
- Population Membrane Permeable-Phenotype (%) (HEK-293T [2]; 24 h, replicate 2): 6% and 3%
- Population Mitotic Cells (%) (HEK-293T [2]; 24 h, replicate 2): 88% and 86%
- Population Normal (%) (HEK-293T [2]; 24 h, replicate 2): 96%
- Population Pyknosed Nuclei (%) (HEK-293T [2]; 24 h, replicate 2): 2% and 4%
- Population Tubulin-Different-Phenotype (%) (HEK-293T [2]; 24 h, replicate 2): 9% and 23%
- Total Cell Count (HEK-293T [2]; 24 h, replicate 2): 3407 and 1342
- Population Apoptotic (%) (U2OS [3]; 12 h, replicate 1): 53% and 27%
- Population Fragmented Nuclei (%) (U2OS [3]; 12 h, replicate 1): 10% and 8%
- Population Healthy Nuclei (%) (U2OS [3]; 12 h, replicate 1): 82% and 84%
- Population Membrane Permeable-Phenotype (%) (U2OS [3]; 12 h, replicate 1): 13% and 7%
- Population Mitochondria Different-Phenotype (%) (U2OS [3]; 12 h, replicate 1): 23% and 20%
- Population Mitotic Cells (%) (U2OS [3]; 12 h, replicate 1): 46% and 72%
- Population Normal (%) (U2OS [3]; 12 h, replicate 1): 93% and 98%
- Population Pyknosed Nuclei (%) (U2OS [3]; 12 h, replicate 1): 7% and 6%
- Population Tubulin-Different-Phenotype (%) (U2OS [3]; 12 h, replicate 1): 19% and 10%
- Total Cell Count (U2OS [3]; 12 h, replicate 1): 160 and 443
- Population Apoptotic (%) (U2OS [3]; 12 h, replicate 2): 0% and 25%
- Population Fragmented Nuclei (%) (U2OS [3]; 12 h, replicate 2): 9%
- Population Healthy Nuclei (%) (U2OS [3]; 12 h, replicate 2): 75% and 86%
- Population Hoechst High Intensity Objects (%) (U2OS [3]; 12 h, replicate 2): 16% and 11%
- Population Membrane Permeable-Phenotype (%) (U2OS [3]; 12 h, replicate 2): 17% and 9%
- Population Mitochondria Different-Phenotype (%) (U2OS [3]; 12 h, replicate 2): 21%
- Population Mitotic Cells (%) (U2OS [3]; 12 h, replicate 2): 100% and 75%
- Population Normal (%) (U2OS [3]; 12 h, replicate 2): 83% and 88%
- Population Tubulin-Different-Phenotype (%) (U2OS [3]; 12 h, replicate 2): 12% and 34%
- Total Cell Count (U2OS [3]; 12 h, replicate 2): 138 and 311
- Population Apoptotic (%) (U2OS [3]; 24 h, replicate 1): 68% and 25%
- Population Healthy Nuclei (%) (U2OS [3]; 24 h, replicate 1): 79% and 93%
- Population Hoechst High Intensity Objects (%) (U2OS [3]; 24 h, replicate 1): 3% and 2%
- Population Membrane Permeable-Phenotype (%) (U2OS [3]; 24 h, replicate 1): 16% and 7%
- Population Mitochondria Different-Phenotype (%) (U2OS [3]; 24 h, replicate 1): 30% and 18%
- Population Mitotic Cells (%) (U2OS [3]; 24 h, replicate 1): 31% and 75%
- Population Normal (%) (U2OS [3]; 24 h, replicate 1): 96% and 97%
- Population Tubulin-Different-Phenotype (%) (U2OS [3]; 24 h, replicate 1): 22%
- Total Cell Count (U2OS [3]; 24 h, replicate 1): 230 and 545
- Population Apoptotic (%) (U2OS [3]; 24 h, replicate 2): 62% and 50%
- Population Healthy Nuclei (%) (U2OS [3]; 24 h, replicate 2): 63% and 91%
- Population Mitochondria Different-Phenotype (%) (U2OS [3]; 24 h, replicate 2): 33% and 31%
- Population Mitotic Cells (%) (U2OS [3]; 24 h, replicate 2): 37% and 50%
- Population Normal (%) (U2OS [3]; 24 h, replicate 2): 78% and 93%
- Population Tubulin-Different-Phenotype (%) (U2OS [3]; 24 h, replicate 2): 23% and 33%
- Total Cell Count (U2OS [3]; 24 h, replicate 2): 157 and 384
- Growth Rate (HEK-293T [4]; [7]): 0
- Growth Rate (HEK-293T [4]; [8]): 0
- Growth Rate (HEK-293T [4]; [9]): 0
- Growth Rate (HEK-293T [4]; [10]): 0
- Growth Rate (HEK-293T [4]; [11]): 0
- Growth Rate (Fibroblast [5]; [7]): 0
- Growth Rate (Fibroblast [5]; [8]): 0
- Growth Rate (Fibroblast [5]; 6 h, replicate number 2, timepoint 6 hours): 1
- Growth Rate (Fibroblast [5]; [9]): 0
- Growth Rate (Fibroblast [5]; [10]): 0
- Growth Rate (Fibroblast [5]; [11]): 0
- Growth Rate (U2OS [6]; [7]): 0
- Growth Rate (U2OS [6]; [8]): 0
- Growth Rate (U2OS [6]; [9]): 0
- Growth Rate (U2OS [6]; [10]): 0
- Growth Rate (U2OS [6]; [11]): 0
